One test is filed under the species Homo sapiens. In words: Selectivity ratio of EC50 for human OX2 receptor to EC50 for human OX1 receptor.
In the next test the target is T1, Orexin receptor type 2 (Homo sapiens, UniProt O43614).
T1 sequence (O43614 whole entry): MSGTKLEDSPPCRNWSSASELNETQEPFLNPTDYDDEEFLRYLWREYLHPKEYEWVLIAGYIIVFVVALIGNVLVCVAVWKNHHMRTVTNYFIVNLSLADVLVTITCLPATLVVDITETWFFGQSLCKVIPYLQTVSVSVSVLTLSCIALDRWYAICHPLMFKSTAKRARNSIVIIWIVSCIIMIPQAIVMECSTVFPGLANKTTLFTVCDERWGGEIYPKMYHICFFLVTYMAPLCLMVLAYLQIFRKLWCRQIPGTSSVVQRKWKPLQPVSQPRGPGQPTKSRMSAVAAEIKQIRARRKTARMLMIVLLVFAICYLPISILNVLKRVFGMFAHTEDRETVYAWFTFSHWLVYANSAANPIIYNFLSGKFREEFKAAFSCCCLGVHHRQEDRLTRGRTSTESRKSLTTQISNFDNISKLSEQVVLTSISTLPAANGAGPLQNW
Kind of test: Agonist activity at human OX2 receptor overexpressed in CHO-RD-HGA16 cells assessed as calcium mobilization after 15 mins by fluorescence assay. Format: functional, cell-based. (Calcium assays in cells follow changes in intracellular calcium, usually with a dye or a luminescent sensor.)

Test [1] addresses T2, Orexin/Hypocretin receptor type 1 (Homo sapiens, UniProt O43613).
T2 sequence (O43613 whole entry): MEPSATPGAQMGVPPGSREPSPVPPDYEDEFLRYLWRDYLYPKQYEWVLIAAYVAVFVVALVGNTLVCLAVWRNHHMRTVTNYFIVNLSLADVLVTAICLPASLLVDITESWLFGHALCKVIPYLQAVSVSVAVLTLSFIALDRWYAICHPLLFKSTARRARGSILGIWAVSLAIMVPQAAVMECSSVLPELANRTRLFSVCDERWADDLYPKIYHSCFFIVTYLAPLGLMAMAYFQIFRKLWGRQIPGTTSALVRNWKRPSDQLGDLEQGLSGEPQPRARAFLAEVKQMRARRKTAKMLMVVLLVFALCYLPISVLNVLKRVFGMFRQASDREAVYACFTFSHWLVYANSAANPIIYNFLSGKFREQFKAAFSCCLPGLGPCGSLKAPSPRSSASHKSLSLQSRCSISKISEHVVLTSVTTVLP
In words: Agonist activity at human OX1 receptor overexpressed in CHO-RD-HGA16 cells assessed as calcium mobilization after 15 mins by fluorescence assay. Format: functional, cell-based. In short, it runs like this:
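EC50 from 8-point half-log concentration-response curves. Values are means of at least three independent experiments in duplicate, with SEM, or means of two independent duplicate experiments.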

The structures appear in SMILES notation. pEC50: −log10 of the molar value. Where a SMILES comes first, the peptide text is derived from it.

This note sets out measurements from ChEMBL document CHEMBL3102805, “Truncated Orexin Peptides: Structure-Activity Relationship Studies” (ACS Med Chem Lett, 2013).

A word on the pEC50: it is the EC50 on a negative log10 scale, so that one unit is a factor of ten. As for `CC[C@H](C)[C@H](NC(=O)CNC(=O)[C@H](C)NC(=O)[C@H](C)NC(=O)[C@H](Cc1cnc[nH]1)NC(=O)[C@H](CC(N)=O)NC(=O)CNC(=O)[C@H](C)NC(=O)CNC(=O)[C@H](Cc1cnc[nH]1)NC(=O)[C@H](CC(C)C)NC(=O)[C@H](CC(C)C)NC(=O)[C@H](CCC(=O)O)NC(=O)[C@H](N)Cc1ccc(O)cc1)C(=O)N[C@@H](CC(C)C)C(=O)N[C@H](C(=O)N[C@@H](CC(C)C)C(N)=O)[C@@H](C)O`, the Ratio EC50 in the test filed under Homo sapiens was 2.4. In addition, the negative logarithm of the EC50 (pEC50) was 5.49 on Orexin receptor type 2 and 5.87 in test [1].

For the compound `CC[C@H](C)[C@H](NC(=O)CNC(=O)[C@H](C)NC(=O)[C@H](C)NC(=O)[C@H](Cc1cnc[nH]1)NC(=O)[C@H](CC(N)=O)NC(=O)CNC(=O)[C@H](C)NC(=O)CNC(=O)[C@H](Cc1cnc[nH]1)NC(=O)[C@H](CC(C)C)NC(=O)[C@H](CC(C)C)NC(=O)[C@@H](CCC(=O)O)NC(=O)[C@@H](N)Cc1ccc(O)cc1)C(=O)N[C@@H](CC(C)C)C(=O)N[C@H](C(=O)N[C@@H](CC(C)C)C(N)=O)[C@@H](C)O`, the Ratio EC50 in the test listed under Homo sapiens turned out to be 2.9. Besides, the negative logarithm of the EC50 (pEC50) is 5.67 on Orexin receptor type 2 and 6.13 in test [1].

With `CC[C@H](C)[C@H](NC(=O)CNC(=O)[C@H](C)NC(=O)[C@H](C)NC(=O)[C@H](Cc1cnc[nH]1)NC(=O)[C@H](CC(N)=O)NC(=O)CNC(=O)[C@H](C)NC(=O)CNC(=O)[C@H](Cc1cnc[nH]1)NC(=O)[C@H](CC(C)C)NC(=O)[C@@H](CC(C)C)NC(=O)[C@H](CCC(=O)O)NC(=O)[C@@H](N)Cc1ccc(O)cc1)C(=O)N[C@@H](CC(C)C)C(=O)N[C@H](C(=O)N[C@@H](CC(C)C)C(N)=O)[C@@H](C)O`, the Ratio EC50 in the test filed under Homo sapiens is 0.5. Moreover, the values for the negative-log EC50 (pEC50) (on Orexin receptor type 2; in test [1]) were 6.58 and 6.28, respectively.

Take `CC[C@H](C)[C@H](NC(=O)CNC(=O)[C@H](C)NC(=O)[C@H](C)NC(=O)[C@H](Cc1cnc[nH]1)NC(=O)[C@H](CC(N)=O)NC(=O)CNC(=O)[C@H](C)NC(=O)CNC(=O)[C@H](Cc1cnc[nH]1)NC(=O)[C@@H](CC(C)C)NC(=O)[C@H](CC(C)C)NC(=O)[C@H](CCC(=O)O)NC(=O)[C@@H](N)Cc1ccc(O)cc1)C(=O)N[C@@H](CC(C)C)C(=O)N[C@H](C(=O)N[C@@H](CC(C)C)C(N)=O)[C@@H](C)O`: in the test filed under Homo sapiens, the Ratio EC50 came to 0.3. The figures for the pEC50 (on Orexin receptor type 2; in test [1]) were 6.81 and 6.27, respectively.

As to `CC[C@H](C)[C@H](NC(=O)CNC(=O)[C@H](C)NC(=O)[C@H](C)NC(=O)[C@H](Cc1cnc[nH]1)NC(=O)[C@H](CC(N)=O)NC(=O)CNC(=O)[C@H](C)NC(=O)CNC(=O)[C@@H](Cc1cnc[nH]1)NC(=O)[C@H](CC(C)C)NC(=O)[C@H](CC(C)C)NC(=O)[C@H](CCC(=O)O)NC(=O)[C@@H](N)Cc1ccc(O)cc1)C(=O)N[C@@H](CC(C)C)C(=O)N[C@H](C(=O)N[C@@H](CC(C)C)C(N)=O)[C@@H](C)O`, the Ratio EC50 in the test listed under Homo sapiens was determined as 0.4. Further, the negative logarithm of the EC50 (pEC50) on Orexin receptor type 2 is 6.21; in test [1], 5.81.

On to `CC[C@H](C)[C@H](NC(=O)CNC(=O)[C@H](C)NC(=O)[C@H](C)NC(=O)[C@H](Cc1cnc[nH]1)NC(=O)[C@H](CC(N)=O)NC(=O)CNC(=O)[C@H](C)NC(=O)CNC(=O)[C@H](Cc1cnc[nH]1)NC(=O)[C@H](CC(C)C)NC(=O)[C@H](CC(C)C)NC(=O)[C@H](CCC(=O)O)NC(=O)[C@H](C)N)C(=O)N[C@@H](CC(C)C)C(=O)N[C@H](C(=O)N[C@@H](CC(C)C)C(N)=O)[C@@H](C)O` (H-AELLHGAGNHAAGILTL-NH2), for which, in the test filed under Homo sapiens, the Ratio EC50 was 2.5. In addition, the negative-log EC50 (pEC50) is 5.32 at Orexin receptor type 2 and 5.72 in test [1].

Take `CC[C@H](C)[C@H](NC(=O)CNC(=O)[C@H](C)NC(=O)[C@H](C)NC(=O)[C@H](Cc1c[nH]cn1)NC(=O)[C@H](CC(N)=O)NC(=O)CNC(=O)[C@H](C)NC(=O)CNC(=O)[C@H](Cc1c[nH]cn1)NC(=O)[C@H](CC(C)C)NC(=O)[C@@H](N)CC(C)C)C(=O)N[C@@H](CC(C)C)C(=O)N[C@H](C(=O)N[C@@H](CC(C)C)C(N)=O)[C@@H](C)O` (H-LLHGAGNHAAGILTL-NH2): in the test filed under Homo sapiens, the Ratio EC50 came to 0.7. The results for the pEC50 (on Orexin receptor type 2; in test [1]) were 6.02 and 5.86, respectively.
